In brackets after ≈: the same amount, converted by molar mass. Activity calls are given as the source filed them. The rule behind the calls is not given here.
Assays:
[1] = tested on: Mycolicibacterium fortuitum; test: Antimycobacterial activity against Mycobacterium fortuitum ATCC 6841 assessed as visible growth inhibition incubated for 16 to 18 hrs; format: functional, organism-based; conditions: time 16-18 hrs
[2] = tested on: Mycobacteroides abscessus; test: Antimycobacterial activity against Mycobacterium abscessus ATCC 19977 assessed as visible growth inhibition incubated for 16 to 18 hrs; format: functional, organism-based; conditions: time 16-18 hrs
[3] = tested on: Mycobacterium tuberculosis; test: Antitubercular activity against Mycobacterium tuberculosis H37Rv assessed as bacterial growth inhibition after 7 days by broth microdilution assay; format: functional; conditions: 168 h, dose 0.03-64 µg/ml, time 7 day
Procedure, shortened: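 Compounds were tested in broth microdilution from 64 downward, incubated 37 °C for 7 days, then resazurin (PrestoBlue) added. MIC is the lowest concentration preventing the blue-to-pink change, run in triplicate, reporting the value obtained at least twice of three.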

[4] = tested on: Mycobacteroides chelonae; test: Antimycobacterial activity against Mycobacterium chelonae ATCC 35752 assessed as visible growth inhibition incubated for 16 to 18 hrs; format: functional, organism-based; conditions: time 16-18 hrs
[5] = tested on: Mycobacterium tuberculosis; test: Antimycobacterial activity against Mycobacterium tuberculosis H37Rv ATCC 27294 assessed as reduction in bacterial growth incubated for […] by broth microdilution assay; format: functional
[6] = Cytotoxicity against African green monkey vero cells assessed as reduction in cell viability measured after 72 hrs by MTT assay; format: cell-based; conditions: chlorocebus sabaeus
Procedure, shortened: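 Vero cells seeded at ~10³ cells/well and grown 24 h at 37 °C, 5% CO₂, then exposed to compound (100 to 5 mg/l) for 72 h. MTT was added […] for 4 h and formazan dissolved in DMSO. CC50 is the lowest concentration giving 50% viability reduction. Doxorubicin was the positive control, run in triplicate.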

[7] = Selectivity index, ratio of CC50 for African green monkey Vero cells to MIC for Antitubercular activity against Mycobacterium tuberculosis H37Rv; format: toxicity; conditions: read-out: Selectivity Index
Procedure, shortened: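 Selectivity index calculated as Vero CC50 (MTT, 72 h) divided by the H37Rv MIC from the resazurin broth microdilution assay.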

Compound	Activity [1]	Activity [2]	MIC [3]	Activity [4]	MIC [5]	CC50 at 72 h [6]	selectivity ratio [7]	MIC90 [3]
COC(=O)c1cc(-c2cccc(NC(=O)c3ccc(/C=C/C(=O)c4ccccc4O)cc3)c2)on1	inactive	inactive	16 µg/mL (≈ 34.2 µM)	inactive				
CN[C@@H]1[C@H](O[C@H]2[C@H](O[C@H]3[C@H](O)[C@@H](O)[C@H](N=C(N)N)[C@@H](O)[C@@H]3N=C(N)N)O[C@@H](C)[C@]2(O)C=O)O[C@@H](CO)[C@H](O)[C@H]1O [STREPTOMYCIN]			0.5 µg/mL (≈ 0.86 µM)		2 µg/mL (≈ 3.44 µM)			
COC(=O)c1cc(-c2cccc(NC(=O)c3ccc(/C=C/C(=O)c4ccc(O)cc4)cc3)c2)on1	inactive	inactive	> 64 µg/mL	inactive				
COC(=O)c1cc(-c2cccc(NC(=O)c3ccc(/C=C/C(=O)c4ccc(C)c([N+](=O)[O-])c4)cc3)c2)on1	inactive	inactive	4 µg/mL (≈ 7.82 µM)	inactive		> 80 µg/mL	> 20	
COC(=O)c1cc(-c2cccc(NC(=O)c3ccc(/C=C/C(=O)c4cccc(OC)c4)cc3)c2)on1	inactive	inactive	2 µg/mL (≈ 4.15 µM)	inactive		> 100 µg/mL	> 50	
O=C(O)c1ccc(C(=O)/C=C/c2ccc3ccccc3c2)cc1			0.5 µg/mL (≈ 1.65 µM)					
COC(=O)c1cc(-c2cccc(NC(=O)c3ccc(OCc4ccc(Cl)cc4)cc3)c2)on1	inactive	inactive	1 µg/mL (≈ 2.16 µM)	inactive		> 80 µg/mL	> 80	
CCOC(=O)c1cc(COc2cc(C(F)(F)F)nc3cc(C(F)(F)F)cc(C(F)(F)F)c23)on1			0.39 µg/mL (≈ 0.776 µM)					
O=C(/C=C/c1ccc([N+](=O)[O-])o1)c1ccc(N2CCCCC2)cc1			0.06 µg/mL (≈ 0.184 µM)					
COC(=O)c1cc(-c2cccc(NC(=O)c3ccc(/C=C/C(=O)c4ccc(OC)cc4)cc3)c2)on1	inactive	inactive	4 µg/mL (≈ 8.29 µM)	inactive		> 10 µg/mL	> 2.5	
COC(=O)c1cc(-c2cccc(NC(=O)c3ccc(/C=C/C(=O)c4cccc([N+](=O)[O-])c4)cc3)c2)on1	inactive	inactive	2 µg/mL (≈ 4.02 µM)	inactive		> 40 µg/mL	> 20	
O=C(/C=C/c1ccc(-n2ccnc2)cc1)c1ccc(OCc2cc(F)ccc2F)cc1			0.78 µg/mL (≈ 1.87 µM)					
COC(=O)c1cc(-c2cccc(NC(=O)c3ccc(/C=C/C(=O)c4ccc(OC)c(OC)c4)cc3)c2)on1	inactive	inactive	1 µg/mL (≈ 1.95 µM)	inactive		> 50 µg/mL	> 50	
COC(=O)c1cc(-c2cccc(NC(=O)c3ccc(/C=C/C(=O)c4ccc(Br)cc4)cc3)c2)on1	inactive	inactive	1 µg/mL (≈ 1.88 µM)	inactive		> 20 µg/mL	> 2	
CC(C)Cc1ccc(C(=O)/C=C/c2ccc(C(=O)O)cc2)cc1			32 µg/mL (≈ 104 µM)			< 10 µg/mL	< 10	
COC(=O)c1cc(-c2cccc(NC(=O)c3ccc(/C=C/C(=O)c4cccc(C(F)(F)F)c4)cc3)c2)on1	inactive	inactive	1 µg/mL (≈ 1.92 µM)	inactive		> 20 µg/mL	> 20	
COC(=O)c1cc(-c2cccc(NC(=O)c3ccc(/C=C/C(=O)c4cccc(Br)c4)cc3)c2)on1	inactive	inactive	4 µg/mL (≈ 7.53 µM)	inactive		> 100 µg/mL	> 25	
COC(=O)c1cc(-c2cccc(NC(=O)c3ccc(/C=C/C(=O)c4ccccc4OC)cc3)c2)on1	inactive	inactive	1 µg/mL (≈ 2.07 µM)	inactive		> 40 µg/mL	> 40	
COC(=O)c1cc(-c2cccc(NC(=O)c3ccc(/C=C/C(=O)c4ccc([N+](=O)[O-])cc4)cc3)c2)on1	inactive	inactive	2 µg/mL (≈ 4.02 µM)	inactive		> 20 µg/mL	> 10	
O=C(/C=C/c1c[nH]c2ccccc12)c1cccs1			49.9 µg/mL (≈ 197 µM)					
CO[C@H]1/C=C/O[C@@]2(C)Oc3c(C)c(O)c4c(O)c(c(/C=N/N5CCN(C)CC5)c(O)c4c3C2=O)NC(=O)/C(C)=C\C=C\[C@H](C)[C@H](O)[C@@H](C)[C@@H](O)[C@@H](C)[C@H](OC(C)=O)[C@@H]1C [RIFAMPIN]			0.03 µg/mL (≈ 0.0365 µM)		0.06 µg/mL (≈ 0.0729 µM)			
COC(=O)c1cc(-c2cccc(NC(=O)c3ccc(/C=C/C(=O)c4ccc(C)c(F)c4)cc3)c2)on1	inactive	inactive	2 µg/mL (≈ 4.13 µM)	inactive		> 50 µg/mL	> 25	

Compound	Activity [1]	Activity [2]	MIC [3]	Activity [4]	MIC [5]	CC50 at 72 h [6]	selectivity ratio [7]	MIC90 [3]
CCOC(=O)c1cc(-c2cccc(NC(=O)c3cccc(C(F)(F)F)c3)c2)on1			64 µg/mL (≈ 158 µM)					
COC(=O)[C@H](NC(=O)c1cc(COc2ccc3sc(C)nc3c2)on1)c1ccccc1			0.61 µg/mL (≈ 1.39 µM)					
NNC(=O)c1ccncc1 [ISONIAZID]			0.03 µg/mL (≈ 0.219 µM)		0.03 µg/mL (≈ 0.219 µM)			
COc1ccc(OC)c(/C=C/C(=O)c2ccc(Nc3ccnc4cc(Cl)ccc34)cc2)c1			3.12 µg/mL (≈ 7.01 µM)					
O=C(O)c1ccc(/C=C/C(=O)c2ccc(Cl)cc2)cc1			4 µg/mL (≈ 14 µM)			< 10 µg/mL	< 10	
COC(=O)c1cc(-c2cccc(NC(=O)c3ccc(/C=C/C(=O)c4ccc(F)cc4)cc3)c2)on1	inactive	inactive	4 µg/mL (≈ 8.5 µM)	inactive		> 20 µg/mL	> 5	
COC(=O)c1cc(-c2cccc(NC(=O)c3ccc(/C=C/C(=O)c4ccccc4Br)cc3)c2)on1	inactive	inactive	1 µg/mL (≈ 1.88 µM)	inactive		> 40 µg/mL	> 40	
COC(=O)c1cc(-c2cccc(NC(=O)c3ccc(/C=C/C(=O)c4cc(F)ccc4F)cc3)c2)on1	inactive	inactive	1 µg/mL (≈ 2.05 µM)	inactive		> 40 µg/mL	> 40	
CCOC(=O)c1cc(-c2cccc(OCc3cccc(C(F)(F)F)c3)c2)on1			0.23 µg/mL (≈ 0.588 µM)					
CCCOc1ccc(C(=O)/C=C/c2ccc(C(=O)O)cc2)cc1			32 µg/mL (≈ 103 µM)			< 10 µg/mL	< 10	
COC(=O)c1cc(-c2cccc(NC(=O)c3ccc(/C=C/C(=O)c4cccnc4)cc3)c2)on1	inactive	inactive	64 µg/mL (≈ 141 µM)	inactive				
COC(=O)c1cc(-c2cccc(NC(=O)c3ccc(/C=C/C(=O)c4ccccc4)cc3)c2)on1	inactive	inactive	1 µg/mL (≈ 2.21 µM)	inactive		> 50 µg/mL	> 50	
COC(=O)c1cc(-c2cccc(NC(=O)c3ccc(/C=C/C(=O)c4cc(OC)c(OC)c(OC)c4)cc3)c2)on1	inactive	inactive	1 µg/mL (≈ 1.84 µM)	inactive		> 50 µg/mL	> 50	
CCOC(=O)c1nnn(-c2cccc(NC(=O)c3ccc(/C=C/C(=O)c4ccc(Cl)cc4)cc3)c2)c1C		inactive	> 64 µg/mL					
COC(=O)c1cc(-c2cccc(NC(=O)c3ccc(/C=C/C(=O)c4ccc(OC)c([N+](=O)[O-])c4)cc3)c2)on1	inactive	inactive	1 µg/mL (≈ 1.9 µM)	inactive		> 40 µg/mL	> 40	
COC(=O)c1cc(-c2cccc(NC(=O)/C=C/c3ccc(Cl)cc3)c2)on1	inactive	inactive	2 µg/mL (≈ 5.22 µM)	inactive				
COC(=O)c1cc(-c2cccc(NC(=O)c3ccc(/C=C/C(=O)c4cccc(F)c4)cc3)c2)on1	inactive	inactive	2 µg/mL (≈ 4.25 µM)	inactive		> 40 µg/mL	> 20	
Cc1ccc(Nc2nc(-c3cc(C(=O)Nc4ccccn4)no3)c(C)s2)cc1								0.06 µg/mL (≈ 0.153 µM)
COC(=O)c1cc(-c2cccc(NC(=O)c3ccc(/C=C/C(=O)c4cccs4)cc3)c2)on1	inactive	inactive	32 µg/mL (≈ 69.8 µM)	inactive				
COC(=O)c1cc(-c2cccc(NC(=O)c3ccc(C4OC4C(=O)c4ccc(Cl)cc4)cc3)c2)on1 (stereo not drawn)	inactive	inactive	4 µg/mL (≈ 7.95 µM)	inactive		> 20 µg/mL	> 5	
COC(=O)c1cc(-c2cccc(NC(=O)c3ccc(/C=C/C(=O)c4ccc5c(c4)OCO5)cc3)c2)on1	inactive	inactive	2 µg/mL (≈ 4.03 µM)	inactive		> 40 µg/mL	> 20	
